Results: ChEMBL document CHEMBL4825680, “Structure-based discovery of potent and selective small-molecule inhibitors targeting signal transducer and activator of transcription 3 (STAT3)” (Eur J Med Chem, 2021)
Calls of active or inactive are those of the source.

How the values were obtained:
[1] = target: T1, Signal transducer and activator of transcription 3 (Homo sapiens, UniProt P40763); assay: Inhibition of STAT3 phosphorylation at Tyr705 residue in human MDA-MB-231 cells after 3 hrs by Western blotting analysis; assay type: cell-based; settings: dose 0.3-3 µM
[2] = system: MDA-MB-231; assay: Effect on total STAT5 level in human MDA-MB-231 cells at 0.3 to 3 uM after 3 hrs by Western blotting analysis; assay type: functional, cell-based; settings: dose 0.3-3 µM
Procedure, shortened: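 Breast cancer cells were treated with vehicle (0.1% DMSO) or compound, then lysed in RIPA with PMSF and phosphatase inhibitors. 20–50 μg protein was run on 8 or 12% SDS-PAGE, blotted to PVDF, blocked in 5% BSA, probed with primary antibodies overnight at 4 °C, then HRP secondaries, with ECL detection.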

[3] = target: T1, Signal transducer and activator of transcription 3; assay: Inhibition of Flag-tagged STAT3 dimerization (unknown origin) expressed in HEK293T cells after 24 hrs by confocal microscopic analysis; assay type: cell-based; settings: dose 1-3 µM
Procedure, shortened: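 HEK-293T cells transfected with HA-STAT3 and Flag-STAT3. After 24 h, treated with vehicle (0.1% DMSO) or compound for 24 h, with IL-6 100 ng/mL added for 30 min. Fixed in paraformaldehyde, permeabilised with Triton X-100, stained with anti-HA and anti-Flag plus Alexa 488/555 secondaries and DAPI. Confocal imaging for colocalisation.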

[4] = target: T1, Signal transducer and activator of transcription 3; assay: Inhibition of HA-tagged STAT3 dimerization (unknown origin) expressed in HEK293T cells preincubated for 3 hrs followed by IL-3 stimulation by immunoprecipitation analysis; assay type: cell-based; settings: dose 1-3 µM
[5] = Antiproliferative activity against human MDA231-LM2-4175 cells assessed as reduction in cell viability after 72 hrs by CCK8 assay; assay type: functional, cell-based; settings: MDA231-LM2-4175, 72 h
Procedure, shortened: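 Cells seeded at 1000–8000 per well were grown overnight, then exposed to 0.1–100 μM compound or 0.1% DMSO vehicle for 72 h. CCK-8 was added for 0.5–4 h at 37 °C and absorbance read at 480 nm. Viability = (OD compound − blank)/(OD vehicle − blank) × 100, with medium as blank. IC50 fitted from three independent experiments.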

[6] = system: MDA-MB-231; assay: Antiproliferative activity against STAT3 knocked down human MDA-MB-231 cells assessed as reduction in cell viability; assay type: functional, cell-based
Procedure, shortened: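 MDA-MB-231 cells at 60–70% confluence were transfected with STAT3 siRNA or negative-control siRNA using DharmaFECT. Viability was then read by CCK-8.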

[7] = Induction of apoptosis in human MDA231-LM2-4175 cells assessed as early apoptotic cells at 1 uM after 48 hrs by Annexin-V-FITC/propidium iodide staining based flow cytometric analysis (reference value: 2.49%); assay type: functional
[8] = system: MDA-MB-468; assay: Induction of apoptosis in human MDA-MB-468 cells assessed as increase in PARP cleavage at 1 uM after 48 hrs by Western blot analysis; assay type: functional, cell-based
Procedure, shortened: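 Cells were treated with vehicle (0.1% DMSO) or compound, then analysed by western blot of RIPA lysates (20–50 μg protein, SDS-PAGE, PVDF) for PARP and cleaved caspase-7, with β-actin as loading control. Three independent experiments.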

[9] = system: MDA-MB-468; assay: Inhibition of cell migration in human MDA-MB-468 cells incubated for 12 to 96 hrs by wound healing assay; assay type: functional, cell-based; settings: dose 0.3-3 µM, time 12-96 hrs
Procedure, shortened: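 Cells grown to 100% confluence, then scratched with a pipette tip. Treated with 0–3 μM until vehicle-treated cells had migrated into the scratch. Images taken by microscope after about 12–96 h. Triplicate experiments.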

[10] = system: MDA-MB-468; assay: Inhibition of cell invasion in human MDA-MB-468 cells incubated for 12 hrs by crystal violet staining based transwell assay; assay type: functional; settings: dose 1-3 µM
Procedure, shortened: (§1)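 Cells seeded at 1.5×10^4–3×10^4 per well in the upper chamber of 8.0 µm pore Transwell inserts and treated with graded compound for 12 h. Non-invading cells removed with cotton. Invaded cells fixed in 4% paraformaldehyde, stained with crystal violet, photographed and counted. Triplicate.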

[11] = system: MDA231-LM2-4175; assay: Inhibition of cell invasion in human MDA231-LM2-4175 cells incubated for 12 hrs by crystal violet staining based transwell assay; assay type: functional; settings: dose 1-3 µM; procedure, shortened: as §1
[12] = AUC(0 to last) in Sprague-Dawley rat at 10 mg/kg, po measured up to 24 hrs by LC-MS/MS analysis; assay type: ADME, organism-based; parameters: route oral, dose 10 mg/kg, time <=24; settings: in vivo
Procedure, shortened: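 Male SD rats given a single oral dose of 10 mg/kg in DMSO/0.5% HPMC (5/95, v/v). Blood was drawn at 0.25, 0.5, 1, 2, 4, 8 and 24 h, and plasma was analysed by LC-MS/MS on a BEH phenyl column with a formic acid water/acetonitrile mobile phase.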

[13] = system: MDA231-LM2-4175; assay: Antitumor activity against human MDA231-LM2-4175 cells xenografted in mouse assessed as reduction in Ki67 expression at 5 to 15 mg/kg, iv administered once daily for 20 days by immunohistochemical analysis; assay type: functional, organism-based; settings: dose 5-15 mg/kg, time 20.0 day
[14] = system: MDA231-LM2-4175; assay: Antitumor activity against human MDA231-LM2-4175 cells xenografted in mouse assessed as reduction in Mcl expression at 5 to 15 mg/kg, iv administered once daily for 20 days by Western blotting analysis; assay type: functional, organism-based; settings: dose 5-15 mg/kg, time 20.0 day
[15] = Toxicity in mouse xenografted with human MDA-MB-231-4175 cells assessed as morphological change in kidney at 5 to 15 mg/kg, […] once daily for 20 days by HE staining based assay; assay type: organism-based; settings: in vivo, iv, 480 h, dose 5-15 mg/kg, time 20 day
Procedure, shortened: (§2)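 Female NOD-SCID mice aged 4–5 weeks, given 2×10^6–3×10^6 MDA-MB-231-4175 cells subcutaneously in the flank. At about 100 mm³ tumour volume, randomised n=6/group: vehicle (PBS with 15% Cremophor EL), 5 or 15 mg/kg intraperitoneally daily. Killed at day 20; heart, liver, spleen, lung and kidney collected for morphological examination.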

[16] = Toxicity in NOD/SCID mouse xenografted with patient-derived breast cancer cells assessed as morphological change in heart at 5 to 15 mg/kg, […] once daily for 20 days by HE staining based assay; assay type: organism-based; settings: in vivo, iv, dose 5-15 mg/kg, time 20 day
Procedure, shortened: as §2, with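 “implanted” for “aged 4–5 weeks, given 2×10^6–3×10^6 MDA-MB-231-4175 cells”, “flank with about 2 mm³ TNBC PDX fragments.” for “flank.”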

[17] = Toxicity in NOD/SCID mouse xenografted with patient-derived breast cancer cells assessed as morphological change in liver at 5 to 15 mg/kg, […] once daily for 20 days by HE staining based assay; assay type: organism-based; settings: in vivo, iv, dose 5-15 mg/kg, time 20 day
Procedure, shortened: as §2, with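 “implanted” for “aged 4–5 weeks, given 2×10^6–3×10^6 MDA-MB-231-4175 cells”, “flank with about 2 mm³ TNBC PDX fragments.” for “flank.”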

[18] = Toxicity in NOD/SCID mouse xenografted with patient-derived breast cancer cells assessed as change in body weight at 5 to 15 mg/kg, ip administered once daily for 20 days; settings: in vivo, 480 h

T1 sequence (P40763 whole entry): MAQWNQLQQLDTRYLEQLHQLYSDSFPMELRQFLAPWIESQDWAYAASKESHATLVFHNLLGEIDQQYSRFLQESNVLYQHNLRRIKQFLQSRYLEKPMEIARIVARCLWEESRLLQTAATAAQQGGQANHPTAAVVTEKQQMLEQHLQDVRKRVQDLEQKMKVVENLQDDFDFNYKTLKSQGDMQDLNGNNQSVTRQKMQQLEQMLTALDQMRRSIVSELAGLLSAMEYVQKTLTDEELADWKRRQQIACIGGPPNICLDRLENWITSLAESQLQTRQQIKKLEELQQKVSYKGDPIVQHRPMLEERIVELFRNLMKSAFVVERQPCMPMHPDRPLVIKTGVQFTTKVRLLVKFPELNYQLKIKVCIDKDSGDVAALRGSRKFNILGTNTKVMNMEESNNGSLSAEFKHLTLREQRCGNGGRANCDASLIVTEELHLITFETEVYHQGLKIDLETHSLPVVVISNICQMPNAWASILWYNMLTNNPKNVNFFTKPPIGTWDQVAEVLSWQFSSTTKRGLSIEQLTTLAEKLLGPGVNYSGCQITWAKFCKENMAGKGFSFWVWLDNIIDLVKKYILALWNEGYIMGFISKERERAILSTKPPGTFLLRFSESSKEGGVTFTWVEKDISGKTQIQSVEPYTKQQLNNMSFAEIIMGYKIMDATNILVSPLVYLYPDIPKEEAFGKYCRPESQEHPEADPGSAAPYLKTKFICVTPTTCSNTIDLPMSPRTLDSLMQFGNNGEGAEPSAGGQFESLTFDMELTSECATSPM

O=C(Cc1c(-c2ccccc2)nc2ccccn12)Nc1ccc2c(c1)S(=O)(=O)C=C2
inactive: Activity [2] | Activity [6] | Activity [13]
active: inhibition [1] Dose-Dependent Effect | inhibition [3] Dose-Dependent Effect | inhibition [4] Dose-Dependent Effect | Activity [8] | inhibition [9] Dose-Dependent Effect | inhibition [10] Dose-Dependent Effect | inhibition [11] Dose-Dependent Effect | Activity [14]
6.17%: Activity [7]
2500 nM: IC50 [5]
54.6 ng·h/mL: AUC(0-t) at 24 h [12]
Non-Toxic: Activity [15] | Activity [16] | Activity [17] | Activity [18]
